Active and inactive are the calls of the source. No cut-off for these calls is given here.
What was measured:
Mus musculus [1] = experiment: Anticonvulsant activity was determined as percentage of block of the hind-limb tonic-extensor seizure caused by application of an electric shock to mice via corneal electrodes at 60 min by 200 mg/kg peroral dose; format: functional; conditions: route oral
Method in brief: (§1)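 Supramaximal electroshock: 50-mA current (60 Hz, 0.20 s) via corneal electrodes induced hind-limb tonic extension; inhibition of this component scored as activity. Mice dosed ip and/or po in aqueous solution or suspension (ca. 0.1% Tween 80, distilled water). Tested at 30, 60, 120 and 240 min (sometimes 45 min); ten mice per time point.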

Mus musculus [2] = experiment: Anticonvulsant activity following p.o. administration by standard maximal electroshock test in mice.; format: functional; conditions: po; method in brief: as §1
Mus musculus [3] = experiment: Percentage block of the hind-limb tonic-extensor seizure was determined after application of an electric shock to mice for 30 min followed by 200 mg/kg peroral dose; format: functional; conditions: route oral; method in brief: as §1
Mus musculus [4] = experiment: Anticonvulsant activity was determined as percentage of block of the hind-limb tonic-extensor seizure caused by application of an electric shock to mice via corneal electrodes at 240 min by 100 mg/kg intraperitoneal dose; format: functional; method in brief: as §1
Mus musculus [5] = experiment: Anticonvulsant activity was determined as percentage of block of the hind-limb tonic-extensor seizure caused by application of an electric shock to mice via corneal electrodes at 60 min by 100 mg/kg intraperitoneal dose; format: functional; method in brief: as §1
Mus musculus [6] = experiment: Anticonvulsant activity by using a standard maximal electroshock test (MES) in mice, by intraperitoneal administration of the compound; format: functional; conditions: ip; method in brief: as §1
Mus musculus [7] = experiment: Anticonvulsant activity was determined as percentage of block of the hind-limb tonic-extensor seizure caused by application of an electric shock to mice via corneal electrodes at 240 min by 200 mg/kg peroral dose; format: functional; conditions: route oral; method in brief: as §1
Mus musculus [8] = experiment: Anticonvulsant activity was determined as percentage of block of the hind-limb tonic-extensor seizure caused by application of an electric shock to mice via corneal electrodes at 120 min by 100 mg/kg intraperitoneal dose; format: functional; method in brief: as §1
Mus musculus [9] = experiment: Anticonvulsant activity was determined as percentage of block of the hind-limb tonic-extensor seizure caused by application of an electric shock to mice via corneal electrodes at 120 min by 200 mg/kg peroral dose; format: functional; conditions: route oral; method in brief: as §1
Mus musculus [10] = experiment: Anticonvulsant activity was determined as percentage of block of the hind-limb tonic-extensor seizure caused by application of an electric shock to mice via corneal electrodes at 30 min by 100 mg/kg intraperitoneal dose; format: functional; method in brief: as §1
Mus musculus [11] = experiment: Percentage block of the hind-limb tonic-extensor seizure was determined after application of an electric shock to mice for 60 min followed by 100 mg/kg peroral dose; format: functional; conditions: route oral
Method in brief: (§2)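 Mouse MES test: supramaximal seizure from a 50-mA current (60 Hz, 0.20-s) through corneal electrodes. […] Ten mice per time point. Compound given in aqueous solution or in suspension in ca. 0.1% Tween 80 and distilled water. Free food and water except during testing.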

Mus musculus [12] = experiment: Percentage block of the hind-limb tonic-extensor seizure was determined after application of an electric shock to mice for 240 min followed by 50 mg/kg intraperitoneal dose; format: functional; method in brief: as §1
Mus musculus [13] = experiment: Percentage block of the hind-limb tonic-extensor seizure was determined after application of an electric shock to mice for 240 min followed by 100 mg/kg peroral dose; format: functional; conditions: route oral; method in brief: as §1
Mus musculus [14] = experiment: Neurotoxic dose ED50 after po administration in mice at 4 hrs was determined; format: functional
Method in brief: (§3)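 Neurotoxicity measured in mice with the rotoreel test after oral dosing. TD50 is the neurotoxic dose ED50, read at 1 h (peak time for TD50) and at 4 h (approximate peak time for the MES ED50). Compound was given as an aqueous solution or as a suspension in about 0.1% Tween 80 in distilled water. Animals had free access to food and water except during testing.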

Mus musculus [15] = experiment: Neurotoxic dose ED50 after po administration in mice at 1 hrs was determined; format: functional; method in brief: as §3
Mus musculus [16] = experiment: Percentage block of the hind-limb tonic-extensor seizure was determined after application of an electric shock to mice for 120 min followed by 100 mg/kg peroral dose; format: functional; conditions: route oral; method in brief: as §1
Mus musculus [17] = experiment: Percentage block of the hind-limb tonic-extensor seizure was determined after application of an electric shock to mice for 30 min followed by 100 mg/kg peroral dose; format: functional; conditions: route oral; method in brief: as §1
Mus musculus [18] = experiment: LD50 of compound after ip administration after 24 hrs was determined; format: functional
Mus musculus [19] = experiment: Anticonvulsant activity by using a standard maximal electroshock test (MES) in mice by intraperitoneal administration of the compound; format: functional; conditions: ip; method in brief: as §1
Mus musculus [20] = experiment: Percentage block of the hind-limb tonic-extensor seizure was determined after application of an electric shock to mice for 30 min followed by 50 mg/kg intraperitoneal dose; format: functional; method in brief: as §1
Mus musculus [21] = experiment: Percentage block of the hind-limb tonic-extensor seizure was determined after application of an electric shock to mice for 120 min followed by 50 mg/kg intraperitoneal dose; format: functional; method in brief: as §1
Mus musculus [22] = experiment: Percentage block of the hind-limb tonic-extensor seizure was determined after application of an electric shock to mice for 60 min followed by 50 mg/kg intraperitoneal dose; format: functional; method in brief: as §2
Mus musculus [23] = experiment: Percentage block of the hind-limb tonic-extensor seizure was determined after application of an electric shock to mice for 60 min followed by 15 mg/kg peroral dose; format: functional; conditions: route oral; method in brief: as §2
Mus musculus [24] = experiment: Percentage block of the hind-limb tonic-extensor seizure was determined after application of an electric shock to mice for 240 min followed by 15 mg/kg peroral dose; format: functional; conditions: route oral; method in brief: as §1
Mus musculus [25] = experiment: Percentage block of the hind-limb tonic-extensor seizure was determined after application of an electric shock to mice for 240 min followed by 10 mg/kg intraperitoneal dose; format: functional; method in brief: as §1
Mus musculus [26] = experiment: Percentage block of the hind-limb tonic-extensor seizure was determined after application of an electric shock to mice for 30 min followed by 10 mg/kg intraperitoneal dose; format: functional; method in brief: as §1
Mus musculus [27] = experiment: Percentage block of the hind-limb tonic-extensor seizure was determined after application of an electric shock to mice for 120 min followed by 15 mg/kg peroral dose; format: functional; conditions: route oral; method in brief: as §1
Mus musculus [28] = experiment: Percentage block of the hind-limb tonic-extensor seizure was determined after application of an electric shock to mice for 120 min followed by 10 mg/kg intraperitoneal dose; format: functional; method in brief: as §1
Mus musculus [29] = experiment: Percentage block of the hind-limb tonic-extensor seizure was determined after application of an electric shock to mice for 60 min followed by 10 mg/kg intraperitoneal dose; format: functional; method in brief: as §1
Mus musculus [30] = experiment: Percentage block of the hind-limb tonic-extensor seizure was determined after application of an electric shock to mice for 30 min followed by 15 mg/kg peroral dose; format: functional; conditions: route oral; method in brief: as §1
Mus musculus [31] = experiment: Percentage block of the hind-limb tonic-extensor seizure was determined after application of an electric shock to mice for 120 min followed by 200 mg/kg peroral dose; format: functional; conditions: route oral; method in brief: as §1
Mus musculus [32] = experiment: Percentage block of the hind-limb tonic-extensor seizure was determined after application of an electric shock to mice for 240 min followed by 200 mg/kg peroral dose; format: functional; conditions: route oral; method in brief: as §1
Mus musculus [33] = experiment: Percentage block of the hind-limb tonic-extensor seizure was determined after application of an electric shock to mice for 120 min followed by 100 mg/kg intraperitoneal dose; format: functional; method in brief: as §1
Mus musculus [34] = experiment: Anticonvulsant activity by using a standard maximal electroshock test (MES) in mice, by 100 mg/kg intraperitoneal administration of the compound; I=inactive, 0-10% block; format: functional, organism-based; parameters: dose 100 mg/kg; method in brief: as §1
Mus musculus [35] = experiment: Percentage block of the hind-limb tonic-extensor seizure was determined after application of an electric shock to mice for 30 min followed by 100 mg/kg intraperitoneal dose; format: functional; method in brief: as §1
Mus musculus [36] = experiment: Percentage block of the hind-limb tonic-extensor seizure was determined after application of an electric shock to mice for followed by 200 mg/kg peroral dose; conditions: route oral
Mus musculus [37] = experiment: Anticonvulsant activity by using a standard maximal electroshock test (MES) in mice, by 200 mg/kg peroral administration of the compound; I=inactive, 0-10% block; format: functional, organism-based; parameters: dose 200 mg/kg; method in brief: as §1
Mus musculus [38] = experiment: Percentage block of the hind-limb tonic-extensor seizure was determined after application of an electric shock to mice for 240 min followed by 100 mg/kg intraperitoneal dose; format: functional; method in brief: as §1
Mus musculus [39] = experiment: Percentage block of the hind-limb tonic-extensor seizure was determined after application of an electric shock to mice for 60 min followed by 100 mg/kg intraperitoneal dose; format: functional; method in brief: as §1
Mus musculus [40] = experiment: Anticonvulsant activity by using a standard maximal electroshock test (MES) in mice, by intraperitoneal administration of the compound; Range 50-100 mg/kg; format: functional; conditions: ip; method in brief: as §1
Mus musculus [41] = experiment: Percentage block of the hind-limb tonic-extensor seizure was determined after application of an electric shock to mice for 60 min followed by 200 mg/kg peroral dose; format: functional; conditions: route oral; method in brief: as §2
Mus musculus [42] = experiment: Percentage block of the hind-limb tonic-extensor seizure was determined after application of an electric shock to mice for 60 min followed by 40 mg/kg peroral dose; format: functional; conditions: route oral; method in brief: as §2
Mus musculus [43] = experiment: Percentage block of the hind-limb tonic-extensor seizure was determined after application of an electric shock to mice for 30 min followed by 40 mg/kg peroral dose; format: functional; conditions: route oral; method in brief: as §1
Mus musculus [44] = experiment: Percentage block of the hind-limb tonic-extensor seizure was determined after application of an electric shock to mice for 120 min followed by 40 mg/kg peroral dose; format: functional; conditions: route oral; method in brief: as §1
Mus musculus [45] = experiment: Percentage block of the hind-limb tonic-extensor seizure was determined after application of an electric shock to mice for 240 min followed by 40 mg/kg peroral dose; format: functional; conditions: route oral; method in brief: as §1

Structure (SMILES): NS(=O)(=O)OCC1COC2(CCCCC2)O1 (configuration not stated)
- Block (Mus musculus [1]): 30%
- ED50 (Mus musculus [2]): ~150 mg/kg
- Block (Mus musculus [3]): 70%
- Block (Mus musculus [4]): 0%
- Block (Mus musculus [5]): 10%
- ED50 (Mus musculus [6]): 169 mg/kg
- Block (Mus musculus [7]): 10%
- Block (Mus musculus [8]): 0%
- Block (Mus musculus [9]): 20%
- Block (Mus musculus [10]): 30%

Structure (SMILES): CC1(C)O[C@@H]2[C@@H](CO[C@@]3(COS(N)(=O)=O)OC(C)(C)O[C@@H]23)O1 [TOPIRAMATE]
- Block (Mus musculus [11]): 80%
- Block (Mus musculus [12]): 50%
- Block (Mus musculus [13]): 100%
- TD50 (Mus musculus [14]): 1100 mg/kg
- TD50 (Mus musculus [15]): 407 mg/kg
- Block (Mus musculus [16]): 80%
- Block (Mus musculus [17]): 40%
- ED50 (Mus musculus [2]): 61 mg/kg
- LD50 (Mus musculus [18]): > 1000 mg/kg
- ED50 (Mus musculus [19]): 64 mg/kg
- Block (Mus musculus [20]): 20%
- Block (Mus musculus [21]): 70%
- Block (Mus musculus [22]): 60%

Structure (SMILES): O=C1NC(=O)C(c2ccccc2)(c2ccccc2)N1 [PHENYTOIN]
- Block (Mus musculus [23]): 80%
- Block (Mus musculus [24]): 30%
- Block (Mus musculus [25]): 70%
- Block (Mus musculus [26]): 60%
- ED50 (Mus musculus [2]): 10 mg/kg
- Block (Mus musculus [27]): 70%
- Block (Mus musculus [28]): 80%
- ED50 (Mus musculus [6]): 10 mg/kg
- Block (Mus musculus [29]): 60%
- Block (Mus musculus [30]): 50%

Structure (SMILES): CC1(C)C2CCC(COS(N)(=O)=O)C1C2 (configuration not stated)
- Block (Mus musculus [31]): 10%
- Block (Mus musculus [32]): 0%
- Block (Mus musculus [3]): 10%
- Block (Mus musculus [33]): 0%
- ED50 (Mus musculus [34]): inactive
- Block (Mus musculus [35]): 10%
- Block (Mus musculus [36]): 10%
- ED50 (Mus musculus [37]): inactive
- Block (Mus musculus [38]): 0%
- Block (Mus musculus [39]): 10%

Structure (SMILES): CNS(=O)(=O)OC[C@@]12OC[C@H]3OC(C)(C)OC3C1OC(C)(C)O2 (some centres not stated)
- Block (Mus musculus [31]): 100%
- Block (Mus musculus [32]): 100%
- ED50 (Mus musculus [2]): 200 mg/kg
- Block (Mus musculus [3]): 20%
- Block (Mus musculus [33]): 80%
- ED50 (Mus musculus [40]): 50 mg/kg
- Block (Mus musculus [35]): 30%
- Block (Mus musculus [41]): 70%
- Block (Mus musculus [38]): 30%
- Block (Mus musculus [39]): 90%

Structure (SMILES): NS(=O)(=O)Cc1noc2ccccc12 [ZONISAMIDE]
- Block (Mus musculus [42]): 40%
- Block (Mus musculus [43]): 20%
- Block (Mus musculus [44]): 40%
- Block (Mus musculus [45]): 50%

Reference: ChEMBL document CHEMBL1123867, “Anticonvulsant O-alkyl sulfamates. 2,3:4,5-Bis-O-(1-methylethylidene)-beta-D-fructopyranose sulfamate and related compounds” (1987)
